# From PubChem BioAssay
# TCR CD3 inh = inhibitors of human TCR-CD3 interaction, primary screen, biochemical, fluorescence, TAMRA-labeled TCR probe; AID 651800, 2012; inhibition, % at 9.4 µM; T-cell receptor (TCR); 0.37% of 360,000 active; in the data active = inhibition above about 19%;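 note: recombinant mutant TCR 2C K166C tagged with TAMRA read by polarization; 0% = receptor in buffer alone and 100% = receptor with positive control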
# PRMT1 inh = PRMT1 methyltransferase inhibitors, primary screen, biochemical, fluorescence polarization; recombinant PRMT1, activity-based probe fluorescence polarization; inhibition, % at 2.79 µM; 1.3% of 370,000 active; AID 652257, 2013;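 active = inhibition above about 21% made by adding two undisclosed values, limit read from the data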
# Target sequence (Q99873 whole entry, looked up): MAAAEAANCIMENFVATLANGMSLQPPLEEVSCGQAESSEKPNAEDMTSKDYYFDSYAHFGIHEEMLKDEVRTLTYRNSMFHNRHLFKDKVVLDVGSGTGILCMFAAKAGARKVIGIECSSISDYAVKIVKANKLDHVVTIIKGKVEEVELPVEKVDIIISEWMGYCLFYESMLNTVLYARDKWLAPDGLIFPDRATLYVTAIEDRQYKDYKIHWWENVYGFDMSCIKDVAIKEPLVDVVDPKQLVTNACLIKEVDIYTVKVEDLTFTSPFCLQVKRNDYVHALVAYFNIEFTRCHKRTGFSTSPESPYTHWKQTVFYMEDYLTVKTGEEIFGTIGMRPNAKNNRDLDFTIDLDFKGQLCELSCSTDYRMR
# ABHD4 inh = ABHD4 inhibitors, primary screen, biochemical, fluorescence polarization, mouse; inhibition, % at 8.92 µM; purified mABHD4, FP-Rh probe fluorescence polarization; AID 720543, 2013; 0.54% of 370,000 active; (Lyso)-N-acylphosphatidylethanolamine lipase (Mus musculus), Q8VD66;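 active = inhibition exceeding the mean over every tested compound plus 3 SD, cut at about 30% in these data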;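 note: 0% = plate median of compound wells and 100% = S159A mutant with DMSO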
# Target sequence (Q8VD66 whole entry, looked up): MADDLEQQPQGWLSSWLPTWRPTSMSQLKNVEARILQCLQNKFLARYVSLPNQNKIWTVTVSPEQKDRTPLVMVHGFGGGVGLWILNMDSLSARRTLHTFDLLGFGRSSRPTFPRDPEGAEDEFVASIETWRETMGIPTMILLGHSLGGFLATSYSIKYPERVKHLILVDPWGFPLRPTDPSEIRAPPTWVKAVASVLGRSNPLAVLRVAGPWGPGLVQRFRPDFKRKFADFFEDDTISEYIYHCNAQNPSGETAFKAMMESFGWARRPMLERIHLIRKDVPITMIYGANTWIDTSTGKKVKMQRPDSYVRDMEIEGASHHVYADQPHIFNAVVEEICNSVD
#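 Doses – 8.92 µM, single dose · Material – wild-type mouse ABHD4 protein · Replication – single well per compound (singlicate) · Measure – percent inhibition of probe binding, normalized to plate controls · Schedule – 45 min compound pre-incubation plus 60 min probe step, 25 °C · Detection – fluorescence polarization with parallel and perpendicular emission, 525/598 nm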
# SIAE primary = human SIAE inhibitors, primary screen, biochemical, fluorescence polarization, FP-Rh probe, 1536-well HTS. SIAE FP-Rh probe binding. inhibition, % at 9.66 µM. 0.69% of 370,000 active. Sialate O-acetylesterase (Homo sapiens), Q9HAT2;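 active = inhibition above a cutoff: mean of compounds within the control limits plus 3 SD of those, cut at about 17% in these data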;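 note: 0% = plate median of compound wells and 100% = probe without SIAE protein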
# rCAG binder-1 = binders of r(CAG) RNA repeats, primary screen, biochemical, fluorescence | inhibition, % at 3 µM | r(CAG) RNA repeat, TO-PRO-1 dye displacement fluorescence | AID 651821, 2012 | 1.3% of 370,000 active;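 active = inhibition above the plate cutoff, the mean of all test compounds on that plate plus 3 SD, cut at about 35% in these data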;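 note: 0% = DMSO alone and 100% = 100 µM mitoxantrone as full dye displacement; higher means more dye released from RNA so lower well fluorescence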
# HTRA1 inh = HTRA1 serine protease inhibitors, primary screen, biochemical, fluorescence polarization, HTS; inhibition, % at 5.96 µM; AID 504803, 2011; 0.5% of 340,000 active; recombinant HTRA1, FP-rhodamine activity-based probe; Q92743; in the data active = inhibition above about 36%;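 note: 0% = enzyme with DMSO and 100% = wells lacking enzyme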
# rCAG bind conf = small molecules binding CAG repeat RNA – biochemical, fluorescence, confirmation; shares compounds with rCAG binder-1; r(CAG) RNA repeat, TO-PRO-1 dye displacement fluorescence; inhibition, % at 3 µM; 70% of 4,300 active; AID 652065, 2013;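 active = inhibition above a per-plate cutoff, the mean inhibition of sample wells plus 3 SD, cut at about 35% in these data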;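 note: loss of TO-PRO-1 fluorescence as compound displaces dye from 1x1 AA loop RNA; 0% = DMSO only wells and 100% = 100 µM mitoxantrone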
# DNA CAG counter = displacement of TO-PRO-1 from CAG DNA duplex, counter-screen for rCAG RNA repeat binder project, biochemical, fluorescence, TO-PRO-1 dye, d(CAG) DNA oligo. inhibition, % at 3 µM. shares compounds with rCAG binder-1. d(CAG) DNA oligo TO-PRO-1 dye displacement. AID 652068, 2013. 94% of 4,300 active;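 active = inhibition above its plate's cutoff, the mean test-well inhibition plus 3 SD, cut at about 4.8% in these data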;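 note: 0% = DNA dye mix with DMSO and 100% = 100 µM mitoxantrone; hits displace the dye from DNA and so lower well fluorescence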
# dCAG dye DR = inhibitors of DNA CAG/GTC TO-PRO-1 complex, dose response, counter-screen for rCAG RNA repeat binder project, biochemical, fluorescence, TO-PRO-1 dye; IC50, µM; AID 686960, 2013; 20% of 250 active; shares compounds with rCAG binder-1; DNA CAG/GTC duplex TO-PRO-1 dye displacement fluorescence; in the data active = IC50 below about 10 µM
# dCAG TOPRO ctr = TO-PRO-1 dye complex inhibitors on d(CAG) DNA, dose response, counter-screen, biochemical, fluorescence, late stage; shares compounds with rCAG binder-1; d(CAG) DNA duplex TO-PRO-1 dye displacement; IC50, µM; 80% of 30 active; AID 720649, 2013
# rCAG binder-2 = molecules binding r(CAG) RNA repeats, late stage dose response, late-stage follow-up, biochemical, fluorescence, dose response, powder samples | shares compounds with rCAG binder-1 | AID 720651, 2013 | 100% of 30 active | r(CAG) RNA TO-PRO-1 dye displacement | IC50, µM
# Numbers without * were called inactive; i = inactive; · = not tested or not shown. Hits are enriched below; roughly 3.5% of the tested compounds scored in any of these assays. Unless noted, the rule behind the calls is not given here.
SMILES,TCR CD3 inh,PRMT1 inh,ABHD4 inh,SIAE primary,rCAG binder-1,HTRA1 inh,rCAG bind conf,DNA CAG counter,others
O=C(NCc1ccco1)c1ccccc1NS(=O)(=O)c1ccc(Cl)s1,0.9,4.8,2.7,-3.4,19.8,-2.8,·,·,
O=C(O)c1cccc(S(=O)(=O)N(Cc2ccccc2)c2cccc(C(F)(F)F)c2)c1,-7.2,-2.2,-6.0,5.9,52.6*,-16.7,53.3*,11.5*,dCAG dye DR=>29.9
O=C1c2ccccc2C(=O)N1c1ncc(Cc2ccc(Cl)cc2)s1,2.6,-1.2,-20.7,-12.9,42.2*,-21.2,11.7,2.2,
COc1ccc(OCC(=O)Nc2cc(NC(=O)COc3ccc(OC)cc3)cc(C(=O)O)c2)cc1,-5.5,9.2,-11.4,-6.8,37.6*,-5.2,51.7*,16.7*,
CC(C)c1ccc(C2c3[nH]c4ccccc4c3C[C@H]3C(=O)N(c4ccccc4C(=O)N4CCC(C(=O)O)CC4)C(=O)N23)cc1 (stereo partly specified),4.1,1.8,-3.3,-12.8,42.0*,-6.5,61.4*,21.4*,
O=C(O)C(c1ccccc1)N1C(=O)/C(=C\c2ccc(-c3ccccc3Cl)o2)SC1=S (stereo unspecified),8.5,19.0,19.4,0.7,44.5*,-3.9,87.2*,62.9*,
COc1ccc(NC(=O)CN(C)C(=O)c2cccc(-n3cccc3)c2)cc1,11.0,-1.8,-0.5,-1.1,10.5,-8.7,·,·,
CC(C)OC(=O)c1c(NS(=O)(=O)c2ccccc2)sc2c1CCCC2,-4.0,1.2,5.3,0.1,35.3*,-0.3,49.5*,14.0*,
CCOC(=O)[C@@]12CCCC3=C1N(CCC3)C(=O)[C@H]2CC(=O)NCC1CCCCC1,·,1.9,0.0,-4.1,1.1,·,·,·,
O=C(Nc1ccccc1C(F)(F)F)OC1CCC12CCC(c1ccccc1)CC2 (stereo unspecified),·,-2.2,1.3,-4.8,3.6,·,·,·,
CC1(C(=O)NS(=O)(=O)c2ccccc2)CCN1C(=O)C1(c2ccccc2)CCCC1 (stereo unspecified),3.7,1.5,3.1,3.0,17.1,·,·,·,
Cc1ccc(NC(=S)N(Cc2ccc(Br)cc2)Cc2ccc(C(=O)O)cc2)cc1C,7.7,-4.9,-8.9,5.7,53.9*,-24.4,70.9*,31.1*,dCAG dye DR=i;dCAG TOPRO ctr=4.62*;rCAG binder-2=1.97*
[N-]=[N+]=NC(c1ccccc1)c1nc2ccccc2[nH]c1=O (stereo unspecified),-0.8,2.5,0.0,1.4,44.1*,-1.4,3.6,2.6,
O=C1NC(=Nc2ccccc2Cl)S/C1=C\c1cc([N+](=O)[O-])ccc1O,-11.1,6.4,19.6,-0.8,82.4*,-3.3,69.3*,27.2*,
Cc1ccc(F)cc1NC(=O)c1ccc(NS(=O)(=O)c2ccc(Br)s2)cc1,-4.6,-0.4,-7.2,6.9,41.1*,-10.9,38.2*,11.3*,
O=C(Nc1ccc(C(F)(F)F)cc1)OC1CC2CC1[C@H]1CCCCN1C2 (stereo partly specified),·,-0.7,2.6,-4.5,4.8,·,·,·,
O=C1c2ccccc2C(c2nnnn2-c2ccc3c(c2)OCCO3)N1Cc1ccc2c(c1)OCO2 (stereo unspecified),4.0,2.2,2.9,2.0,3.8,·,·,·,
Cc1ccc(Nc2nc3c([nH]2)c(=O)n(C)c(=O)n3C)cc1,3.0,-1.6,0.6,5.2,50.6*,3.6,14.2,14.0*,
N#Cc1ccc(Cn2ccc3ccc(-c4ccc5ccn(C(=O)C6CC6)c5c4)cc32)cc1,·,5.5,-7.6,-13.1,20.9,·,·,·,
Cc1ccc(NC(=O)CN2C(=O)N/C(=C/c3ccccc3OCc3cccc(C(=O)O)c3)C2=O)cc1,-3.5,-0.9,-15.1,-35.7,75.8*,-51.7,63.0*,26.8*,
COc1cc(NS(=O)(=O)c2ccc(NC(=O)/C(=C/c3ccccc3Cl)NC(=O)c3ccccc3)cc2)nc(OC)n1,4.5,-2.8,-16.2,-8.9,73.8*,-19.6,78.7*,33.7*,dCAG dye DR=9.82*
CCCCNC(=O)c1onc(CSc2cc(C)cc(C)c2)c1C(=O)O,0.3,-6.3,-28.7,-1.6,35.3*,-7.8,26.0,4.4*,
CC1(C)CC(=O)C2=C(C1)OC1=C(C(=O)CC(C)(C)C1)C2c1cc([N+](=O)[O-])cc([N+](=O)[O-])c1O,3.8,-2.6,12.3,-5.2,52.6*,-4.7,64.1*,24.2*,
Cc1ccc(S(=O)(=O)Nc2ccc3c(c2)CC(=O)N([C@H](C)CO)C[C@@H](C)[C@H](CN(C)S(=O)(=O)c2ccccc2)O3)cc1,3.2,-1.1,1.4,3.0,6.5,0.9,·,·,
CCN(c1ccccc1)S(=O)(=O)c1ccc(C(=O)Nc2nnc(-c3ccco3)o2)cc1,-0.3,-3.9,-17.0,-4.9,57.2*,6.2,45.4*,15.3*,
COc1cc2c(cc1NC(=O)CCC(=O)O)oc1ccccc12,-3.3,-0.3,-1.3,-4.6,10.8,-3.2,·,·,
CCc1nnc(NS(=O)(=O)c2ccc(NC(=O)COc3ccc(Cl)c(C)c3)cc2)s1,-3.1,1.7,-33.0,-4.3,78.4*,-40.5,70.1*,32.0*,dCAG dye DR=i;dCAG TOPRO ctr=3.53*;rCAG binder-2=1.3*
O=C(Nc1c(-c2ccccc2)nc2ncccn12)c1ccc(F)cc1,·,-2.1,0.8,0.7,-0.2,·,·,·,
O=C(O)c1cc(-c2ccc(/C=N/Nc3ccc([N+](=O)[O-])cn3)o2)ccc1Cl,5.1,-0.8,3.7,-3.7,1.2,-1.6,·,·,
Cc1cc(C)n2c(SC/C(O)=C(\C#N)c3nc4ccccc4[nH]3)nnc2n1,13.3,4.1,19.7,4.6,37.2*,28.2,37.5*,17.2*,
